# Screening data as filed in PubChem.
# Only some compounds are listed: those with a hit (about 2.4% of all), similar ones and a draw of the others.
# PfM18AAP inh-1 = PfM18AAP inhibitors, malaria aminopeptidase, primary screen, biochemical, QFRET, recombinant enzyme | M18 aspartyl aminopeptidase (Plasmodium falciparum 3D7) | 290,000 compounds, 1.2% hits | AID 1822, 2009 | H-Glu-NHMec fluorogenic cleavage | inhibition, % at 7.35 µM;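 active means inhibition above the campaign mean inhibition over all tested compounds plus 3 SD, cut at about 28% in these data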;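 further: 0% = plate median of test compound wells and 100% = 2 mM ZnCl2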
# VIM-2 inh = VIM-2 metallo-beta-lactamase inhibitors, primary screen, biochemical, epi-absorbance readout, Pseudomonas aeruginosa enzyme; purified VIM-2, nitrocefin hydrolysis, epi-absorbance fluorescence; inhibition, % at 5.6 µM; 290,000 compounds, 0.89% hits;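 active means inhibition above the mean of all tested compounds plus 3 SD, cutoff set per screening run, cut at about 7.5% in these data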;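 further: red hydrolysis product quenches plate fluorescence so inhibitors raise well fluorescence; 0% = enzyme with DMSO and 100% = DMSO without enzyme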
# sPLA2-III inh = human group III sPLA2 inhibitors, primary screen, biochemical, QFRET, BODIPY PC-A2 liposome substrate; 370,000 compounds, 0.56% hits; inhibition, % at 12.2 µM; AID 743126, 2013; QFRET BODIPY PC-A2 liposome hydrolysis, fluorescence;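 active means inhibition above mean plus 3 SD of compounds lying within the high and low control bounds, cut at about 19% in these data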;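 further: 0% = median of test compound wells and 100% = no enzyme DMSO wells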
# IMP-1 inhibitor = IMP-1 metallo-beta-lactamase inhibitors, primary screen, biochemical, epi-absorbance readout, Pseudomonas aeruginosa enzyme; AID 1556, 2009; purified IMP-1, nitrocefin hydrolysis, epi-absorbance fluorescence; metallo-beta-lactamase IMP-1 (Pseudomonas aeruginosa); inhibition, % at 5.6 µM; 290,000 compounds, 0.45% hits;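 active means inhibition above the mean plus 3 SD of all compounds in the same screening run, cut at about 4.5% in these data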;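 further: 0% = IMP-1 with DMSO and 100% = DMSO wells lacking enzyme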
#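 System: purified IMP-1 / Input: IMP-1 dispensed at 0.2 nM / Medium: 50 mM HEPES pH 7.1, 50 µM ZnSO4, 0.05% Brij 35 / Timing: 15 min enzyme–compound preincubation, then 25 min nitrocefin reaction, 25 °C / Technique: plate fluorescence quenching by hydrolysis product, ex 480/em 530 nm / Repeats: singlicate testing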
# PfM18AAP inh-2 = PfM18AAP inhibitors, malaria aminopeptidase, confirmation, biochemical, QFRET, recombinant enzyme, triplicate | shares compounds with PfM18AAP inh-1 | H-Glu-NHMec fluorogenic cleavage | inhibition, % at 7.35 µM | 2,400 compounds, 28% hits;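 active means mean inhibition over replicate wells above the hit cutoff set for the earlier primary screen, cut at about 29% in these data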;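 further: 0% = median of test compound wells and 100% = 2 mM ZnCl2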
# CTSL1 confirm = cathepsin L1 inhibitors, retest, confirmation, counter-screen for PFM18AAP inhibitor project, biochemical, QFRET, triplicate | shares compounds with PfM18AAP inh-1 | purified cathepsin L1, Z-Leu-Arg-MCA fluorescence | inhibition, % at 5.96 µM | 2,400 tested, under 10 active | AID 2178, 2009;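 active means average inhibition across replicates above the hit cutoff set in the earlier primary screen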;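 further: 0% = median of test compound wells and 100% = Z-Phe-Ala-diazomethylketone 1 µM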
# Target sequence (P07711 whole entry, looked up): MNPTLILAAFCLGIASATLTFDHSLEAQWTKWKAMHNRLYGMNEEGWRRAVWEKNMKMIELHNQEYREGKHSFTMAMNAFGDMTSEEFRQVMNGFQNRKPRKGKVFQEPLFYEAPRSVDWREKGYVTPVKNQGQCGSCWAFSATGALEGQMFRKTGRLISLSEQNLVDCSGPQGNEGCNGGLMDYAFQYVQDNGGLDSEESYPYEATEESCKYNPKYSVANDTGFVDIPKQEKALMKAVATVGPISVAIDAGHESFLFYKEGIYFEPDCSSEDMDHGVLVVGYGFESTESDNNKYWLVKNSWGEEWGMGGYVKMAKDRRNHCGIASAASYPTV
# hGIII sPLA2 conf = human group III sPLA2 inhibitors, confirmation, biochemical, QFRET, triplicate | shares compounds with sPLA2-III inh | recombinant hGIII-sPLA2, BODIPY PC-A2 QFRET fluorescence | inhibition, % at 12.2 µM | 2,000 compounds, 34% hits | AID 743280, 2014;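 active means mean inhibition across triplicates above the hit cutoff set in the earlier primary screen, cut at about 19% in these data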;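 further: 0% = enzyme with DMSO and 100% = DMSO wells lacking enzyme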
# BODIPY interf = 535nm fluorescence optical interference, confirmation, artefact control for HGIII-sPLA2 inhibitor project, biochemical, QFRET; BODIPY FL product fluorescence interference; 2,000 compounds, 8.5% hits; inhibition, % at 12.2 µM; shares compounds with sPLA2-III inh;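 active means average inhibition above the solvent-only control mean plus 3 SD, cut at about 6% in these data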;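 further: 0% = DMSO with substrate plus product and 100% = DMSO with substrate alone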
# 535nm interf DR = 535nm fluorescence optical interference, dose response, artefact control for HGIII-sPLA2 inhibitor project, biochemical, QFRET; shares compounds with sPLA2-III inh; BODIPY FL product fluorescence interference, cell-free; IC50, µM; 240 tested, under 10 active;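 active means IC50 at or below 10 µM; inactive means IC50 above 10 µM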
# * hit, by the source's call; x = no result shown.
SMILES,PfM18AAP inh-1,VIM-2 inh,sPLA2-III inh,IMP-1 inhibitor,PfM18AAP inh-2,CTSL1 confirm,hGIII sPLA2 conf,BODIPY interf,others
O=C(NC(=S)NNC(=O)c1ccccc1O)c1cccs1,44*,5,30*,-2,3,-2,30*,-3,535nm interf DR=>122
CCCC1NC(C(=O)O)Cc2c1[nH]c1ccccc21 (centres undefined),22,1,3,-1,x,x,x,x,
CCCCCCC(=O)Nc1nc(C)c(-c2csc(Nc3ccccc3OC)n2)s1,-5,0,-9,-1,x,x,x,x,
CCn1c(-c2c[nH]c3ccccc23)n[nH]c1=S,18,-1,24*,-4,x,x,15,0,
O=C(NNC(=S)NC(=O)c1ccccc1[N+](=O)[O-])c1ccccc1O,43*,0,32*,-3,21,-1,14,-2,
O=C(CNC(=S)N(CCCN1CCOCC1)Cc1cccs1)NCCCN1CCOCC1,-1,-2,0,-4,x,x,x,x,
CCCN1CCN(C(=S)Nc2ccc(S(N)(=O)=O)cc2)CC1,9,-2,2,-2,x,x,x,x,
CCCCNC(=O)NNC(=O)c1ccoc1C,26,-5,-4,-2,x,x,x,x,
CCN(CC)c1ccc(/C=N/NC(=S)NC)c(O)c1,41*,-1,21*,-3,10,12,37*,2,535nm interf DR=>122
CC(C)N=c1scc(-c2cccs2)n1/N=C/c1ccc(O)c(O)c1O,39*,0,38*,-2,-40,-3,54*,2,535nm interf DR=>122
CCC(C)Nc1nc(-c2cccc(OC)c2O)nc2ccccc12 (centres undefined),-2,2,-37,-2,x,x,x,x,
COC(=O)[C@]12C[C@H](CC(=O)NCCCCc3ccccc3)C(=O)N(CCc3ccc(OC)c(OC)c3)C1=C[C@H](C(C)(C)C)O[C@@H]2C,x,x,-18,x,x,x,x,x,
Cc1cc(C)c2nc(NNC(=O)c3ccc(S(=O)(=O)N4CCCCC4)cc3)sc2c1,36*,-4,46*,-4,-22,3,53*,-2,535nm interf DR=>122
COc1cc2c(cc1OC)C(c1ccc([N+](=O)[O-])cc1)NCC2 (centres undefined),18,-2,20*,-1,x,x,5,-8,
Cn1c(N)c(C(=O)COC(=O)c2cc(C(F)(F)F)nc3ccccc23)c(=O)n(Cc2ccccc2)c1=O,-2,-2,x,-2,x,x,x,x,
CCOC(=O)N1CCN(S(=O)(=O)c2ccc(C(=O)NNc3nc4c(C)cc(C)cc4s3)cc2)CC1,39*,-3,60*,-1,-31,4,45*,-3,535nm interf DR=>122
Cc1cccc2sc(NNC(=O)c3ccc(S(=O)(=O)N4CCc5ccccc5C4)cc3)nc12,37*,-2,41*,-2,-42,-2,43*,7.8*,
Cc1ccc(NC(=O)C(CC(C)C)NC(N)=O)cc1 (centres undefined),-1,-3,2,-3,x,x,x,x,
COC(=O)c1ccc(-c2sc3nc(N4CCOCC4)c4c(c3c2N)CC(C)(C)OC4)o1,-1,-3,-20,-4,x,x,x,x,
COc1cccc(OCC(=O)NNC(=O)c2ccc3ccccc3c2O)c1,37*,-3,36*,-6,-17,-5,33*,3,535nm interf DR=>122
Cc1cc(C)n2nc(SCC(=O)Nc3ccccc3C)nc2n1,-3,-1,14,-3,x,x,x,x,
COc1c(O)c(O)c2oc(-c3ccccc3)cc(=O)c2c1OC,33*,4,32*,-3,12,3,13,-11,
CC1CCN(C(=O)CCc2nnc3ccc(N4CCC5(CC4)OCCO5)nn23)CC1,-8,0,1,-1,x,x,x,x,
Oc1ccc(-c2csc(Nc3cccc4ccccc34)n2)cc1O,55*,-3,21*,-3,25,-13,9,11*,
CC(C(=O)N1CCN(Cc2ccc3c(c2)OCO3)CC1)n1cc([N+](=O)[O-])cn1 (centres undefined),2,-2,-3,-3,x,x,x,x,
SMILES,PfM18AAP inh-1,VIM-2 inh,sPLA2-III inh,IMP-1 inhibitor,PfM18AAP inh-2,CTSL1 confirm,hGIII sPLA2 conf,BODIPY interf,others
O=C(NNC(=O)c1ccc2ccccc2c1O)Nc1ccc(F)cc1,34*,-2,28*,-3,-3,3,30*,1,535nm interf DR=>122
CCOC(=O)c1sc(=S)n(C)c1NC(=O)c1ccccc1C,35*,0,24*,0,6,2,5,-6,
COc1ccc(/C=N/NC(=O)c2cc(O)c(O)c(O)c2)cc1Cn1cc([N+](=O)[O-])cn1,48*,-1,21*,-3,17,-1,27*,-10,
N/C(=N\c1nc2c(c(=O)[nH]1)CCCC2)Nc1ccccc1,-3,-2,-1,-3,x,x,x,x,
Cc1c(NC(=S)N/N=C\c2ccccc2O)c(=O)n(-c2ccccc2)n1C,36*,7.8*,34*,-4,-2,3,11,-2,
O=C(NNC(=O)c1ccc2ccccc2c1O)NC1CCCCC1,49*,-4,26*,-1,7,-1,18,1,
C=CCS/C(N)=N\N=C\c1cc(Br)cc([N+](=O)[O-])c1O,8,-6,38*,-1,x,x,30*,-2,535nm interf DR=>122
CCCCNS(=O)(=O)CC1NCc2cc(OC)ccc21 (centres undefined),x,x,6,x,x,x,x,x,
O=C(CNS(=O)(=O)c1ccccc1)OCC(=O)c1ccc([N+](=O)[O-])cc1,33*,1,25*,-3,1,-13,6,-2,
COc1cccc(-n2c(SCc3cc(=O)oc4cc(O)c(O)cc34)nc3ccccc3c2=O)c1,56*,7,20*,-2,-10,6,10,-5,
FC(F)(F)c1cccc(-n2c(Cn3nnc4ccccc43)n[nH]c2=S)c1,19,1,15,-1,x,x,x,x,
Clc1ccc(-n2c(SCc3cccc4ccccc34)nnc2-c2cccnc2)cc1,x,x,-11,x,x,x,x,x,
CCN(CCCCCN(C)C)Cc1cc2ccccc2o1,0,-1,21*,-2,x,x,-2,-19,
CC(C)C[C@H]1COc2cccc(F)c2S(=O)(=O)N1Cc1cn(Cc2ccc(F)cc2)nn1,x,x,-3,x,x,x,x,x,
CCOc1ccc(/C=C2\SC(=S)NC2=O)cc1OC,3,-3,-3,-4,x,x,x,x,
CCOC(=O)N1CCN(S(=O)(=O)c2ccc(C(=O)NNc3nc4c(C)cccc4s3)cc2)CC1,38*,-6,33*,-3,-16,5,39*,-1,535nm interf DR=>122
